What was measured:
Format in all cases: cell-free, HEK-293T
[1] = biological target: T1, Phospholipase A and acyltransferase 5 (Homo sapiens, UniProt Q96KN8); test: Inhibition of full-length C-terminal FLAG-tagged human PLAAT5 expressed in HEK293T cell lysate preincubated for 30 mins followed by MB064 addition and measured after 20 mins by SDS-PAGE based ABPP analysis
T1 sequence (Q96KN8 whole entry): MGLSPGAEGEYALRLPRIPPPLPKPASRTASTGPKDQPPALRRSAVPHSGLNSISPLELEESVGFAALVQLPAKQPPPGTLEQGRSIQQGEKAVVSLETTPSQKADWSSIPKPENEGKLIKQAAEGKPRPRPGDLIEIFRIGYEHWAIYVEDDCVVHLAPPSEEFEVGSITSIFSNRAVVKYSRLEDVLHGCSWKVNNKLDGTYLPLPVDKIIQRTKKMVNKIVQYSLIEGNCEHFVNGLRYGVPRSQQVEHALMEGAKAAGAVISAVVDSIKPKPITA
In short: (§1)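 Dose–response competitive ABPP on cytosol only, from HEK293T overexpressing FLAG-tagged PLAAT. Inhibitor 30 min rt, then MB064 20 min rt. PLAAT2 0.25 μg/μL with 250 nM probe; PLAAT3 0.5 μg/μL with 250 nM; PLAAT4 and PLAAT5 1 μg/μL with 500 nM. Fluorescence normalized to Coomassie. IC50 from curves, reported as pIC50 ± SEM, n = 3.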

[2] = biological target: T2, Phospholipase A and acyltransferase 3 (Homo sapiens, UniProt P53816); test: Inhibition of full-length C-terminal FLAG-tagged human PLAAT3 expressed in HEK293T cell lysate preincubated for 30 mins followed by MB064 addition and measured after 20 mins by SDS-PAGE based ABPP analysis; settings: for pIC50: hek-293t; in short: as §1
T2 sequence (P53816 whole entry): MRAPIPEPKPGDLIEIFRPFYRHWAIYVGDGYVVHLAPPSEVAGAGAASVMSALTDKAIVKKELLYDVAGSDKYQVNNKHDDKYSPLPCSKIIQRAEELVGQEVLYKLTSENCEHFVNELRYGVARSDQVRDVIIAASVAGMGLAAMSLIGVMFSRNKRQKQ

[3] = biological target: T3, Phospholipase A and acyltransferase 4 (Homo sapiens, UniProt Q9UL19); test: Inhibition of full-length C-terminal FLAG-tagged human PLAAT4 expressed in HEK293T cell lysate preincubated for 30 mins followed by MB064 addition and measured after 20 mins by SDS-PAGE based ABPP analysis; in short: as §1
T3 sequence (Q9UL19 whole entry): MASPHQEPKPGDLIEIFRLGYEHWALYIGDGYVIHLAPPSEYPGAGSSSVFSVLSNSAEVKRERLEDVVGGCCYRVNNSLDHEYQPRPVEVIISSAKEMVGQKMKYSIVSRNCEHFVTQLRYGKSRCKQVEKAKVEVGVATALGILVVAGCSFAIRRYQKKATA

[4] = biological target: T4, Phospholipase A and acyltransferase 2 (Homo sapiens, UniProt Q9NWW9); test: Inhibition of full-length C-terminal FLAG-tagged human PLAAT2 expressed in HEK293T cell lysate preincubated for 30 mins followed by MB064 addition and measured after 20 mins by SDS-PAGE based ABPP analysis; in short: as §1
T4 sequence (Q9NWW9 whole entry): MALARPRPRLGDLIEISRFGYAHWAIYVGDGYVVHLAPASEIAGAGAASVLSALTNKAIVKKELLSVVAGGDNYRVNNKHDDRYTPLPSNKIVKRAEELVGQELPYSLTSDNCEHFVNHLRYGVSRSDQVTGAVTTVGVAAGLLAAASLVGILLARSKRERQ

Row | IC50 [1] | IC50 [2] | IC50 [3] | IC50 [4] | pIC50 [2] | Structure (SMILES)
1 | 6.31 µM | 1.58 µM | 10 µM | 7.94 µM |  | O=C(/C=C/c1ccccc1)C(=O)NCCc1ccccc1
2 | 0.631 µM | 2.51 µM | 6.31 µM | 5.01 µM |  | O=C(/C=C/c1ccc(Br)cc1)C(=O)NCCc1ccccc1
3 | 1.58 µM | 2 µM | 2.51 µM | 1.26 µM |  | O=C(CCc1ccccc1Cl)C(=O)NCCc1ccccc1
4 | 0.0398 µM | 0.126 µM | 1.26 µM | 2 µM |  | Cc1ccc(CCNC(=O)C(=O)CCCc2ccccc2)cc1
5 | 0.0316 µM |  | 0.631 µM |  | 7 | O=C(CCCc1ccccc1)C(=O)NCCc1ccc(Oc2ccc(C(F)(F)F)cn2)cc1
6 | 0.794 µM | 1.26 µM | 2.51 µM | 6.31 µM |  | O=C(CCCc1ccccc1)C(=O)NCCc1ccccc1Cl
7 | 2.51 µM | 2 µM | 1.58 µM | 5.01 µM |  | Cc1ccc(CCC(=O)C(=O)NCCc2ccccc2)cc1
8 | 1 µM | 7.94 µM | 3.98 µM | 2.51 µM |  | CCNC(=O)C(=O)CCc1ccc(Cl)cc1
9 | > 10 µM | > 10 µM | > 10 µM | > 10 µM |  | CC(=O)C(=O)NCCc1ccccc1
10 | 1.26 µM | 3.16 µM | 1.26 µM | 3.16 µM |  | COc1ccc(CCC(=O)C(=O)NCCc2ccccc2)cc1
11 | > 10 µM | > 10 µM | > 10 µM | > 10 µM |  | CCN(CCc1ccccc1)C(=O)C(=O)CCc1ccc(Cl)cc1
12 | 0.316 µM | 7.94 µM | 2.51 µM | 2 µM |  | O=C(CCc1ccc(C(F)(F)F)cc1)C(=O)NCCc1ccccc1
13 | > 10 µM | > 10 µM | > 10 µM | > 10 µM |  | O=C(CCc1ccc(Cl)cc1)C(=O)N1CCCCC1
14 | > 10 µM | > 10 µM | > 10 µM | > 10 µM |  | O=C(NCCc1ccccc1)C(=O)c1ccccc1
15 | 1 µM | > 10 µM | 3.16 µM | > 10 µM |  | O=C(CCc1ccccc1)C(=O)NCCc1ccccc1
16 |  |  |  |  | 6 | O=C(CCc1ccc(Cl)cc1)C(=O)NCCc1ccccc1
17 | 0.1 µM | 0.398 µM | 0.631 µM | 0.501 µM |  | O=C(CCCc1ccccc1)C(=O)NCCc1ccccc1
18 | > 10 µM | > 10 µM | > 10 µM | > 10 µM |  | O=C(NCc1ccccc1)C(F)(F)C(O)CCc1ccccc1 (configuration not stated)
19 | > 10 µM | > 10 µM | > 10 µM | > 10 µM |  | O=C(NCCc1ccccc1)C(=O)c1ccc(Cl)cc1
20 | > 10 µM | > 10 µM | > 10 µM | > 10 µM |  | O=C(CCc1ccc(Cl)cc1)C(=O)N1CC[C@@H](c2ccccc2)C1
21 | 1.58 µM | 5.01 µM | 10 µM | 7.94 µM |  | O=C(CCc1ccc(F)cc1)C(=O)NCCc1ccccc1
22 | 0.1 µM | 0.1 µM | 1 µM | 2 µM |  | O=C(CCc1ccc(Cl)c(Cl)c1)C(=O)NCCc1ccccc1
23 | 0.0794 µM | 0.794 µM | 1.58 µM | 1.58 µM |  | COc1ccc(CCNC(=O)C(=O)CCCc2ccccc2)cc1
24 | > 10 µM | > 10 µM | > 10 µM | > 10 µM |  | O=C(CCc1ccccc1)C(F)(F)C(=O)NCCc1ccccc1
25 | 0.2 µM | 1 µM | 1.58 µM | 0.631 µM |  | O=C(CCc1ccc(Cl)cc1)C(=O)NCCCCc1ccccc1

Row | IC50 [1] | IC50 [2] | IC50 [3] | IC50 [4] | pIC50 [2] | Structure (SMILES)
26 | 3.16 µM | > 10 µM | 7.94 µM | > 10 µM |  | O=C(/C=C/c1cccc(Br)c1)C(=O)NCCc1ccccc1
27 | 0.316 µM | 1 µM | 6.31 µM | 5.01 µM |  | COc1ccc(CCNC(=O)C(=O)CCCc2ccccc2)cc1OC
28 | 0.0794 µM | 0.158 µM | 0.0794 µM | 0.2 µM |  | O=C(CCCc1ccccc1)C(=O)NCCc1ccc(Oc2ccc(C(F)(F)F)nc2)cc1
29 | > 10 µM | > 10 µM | > 10 µM | > 10 µM |  | O=C(CCc1ccc(Cl)cc1)C(=O)N1CCCC1
30 | 0.251 µM | 2 µM | 1.26 µM | 2 µM |  | O=C(CCCc1ccccc1)C(=O)NCCc1ccc(Oc2ncccn2)cc1
31 | 0.631 µM | 2.51 µM | 2.51 µM | 1.58 µM |  | O=C(/C=C/c1ccc(Cl)cc1)C(=O)NCCc1ccccc1
32 | 0.251 µM | 1.58 µM | 2.51 µM | 2.51 µM |  | O=C(CCc1ccc(Cl)cc1)C(=O)NCc1ccccc1
33 | 0.0631 µM | 0.251 µM | 0.794 µM | 1.26 µM |  | O=C(CCCc1ccccc1)C(=O)NCCc1ccc(Cl)cc1Cl
34 | > 10 µM | > 10 µM | > 10 µM | > 10 µM |  | CN(CCc1ccccc1)C(=O)C(=O)CCc1ccc(Cl)cc1
35 | > 10 µM | > 10 µM | > 10 µM | > 10 µM |  | COCCN(CCOC)C(=O)C(=O)CCc1ccc(Cl)cc1
36 | > 10 µM | > 10 µM | > 10 µM | > 10 µM |  | O=C(CCc1ccc(Cl)cc1)C(=O)N1CCC[C@H]1Cc1ccccc1
37 | > 10 µM | > 10 µM | > 10 µM | > 10 µM |  | O=C(CCc1ccc(Cl)cc1)C(=O)N1CCCC[C@H]1c1ccccc1
38 | > 10 µM | > 10 µM | > 10 µM | > 10 µM |  | CN1CCN(C(=O)C(=O)CCc2ccc(Cl)cc2)CC1
39 | > 10 µM | > 10 µM | > 10 µM | > 10 µM |  | CN(C)C(=O)C(=O)CCc1ccc(Cl)cc1
40 | 1 µM | 5.01 µM | 2.51 µM | 1.58 µM |  | COc1ccc(/C=C/C(=O)C(=O)NCCc2ccccc2)cc1
41 | > 10 µM | > 10 µM | > 10 µM | > 10 µM |  | CCOC(=O)C(F)(F)C(O)CCc1ccccc1 (configuration not stated)
42 | 0.158 µM | 1.58 µM | 2.51 µM | 1.26 µM |  | O=C(CCCc1ccccc1)C(=O)NCCc1ccc(O)cc1
43 | 0.158 µM | 1 µM | 1.58 µM | 3.16 µM |  | O=C(CCCCc1ccccc1)C(=O)NCCc1ccccc1
44 | > 10 µM | > 10 µM | > 10 µM | > 10 µM |  | O=C(CCc1ccccc1)C(F)(F)C(=O)NCc1ccccc1
45 | > 10 µM | > 10 µM | > 10 µM | > 10 µM |  | O=C(CCc1ccc(Cl)cc1)C(=O)N1CCOCC1
46 | 1.26 µM | 1.58 µM | 1.26 µM | 2.51 µM |  | O=C(CCc1cccc(Cl)c1)C(=O)NCCc1ccccc1
47 | 0.0631 µM | 0.251 µM | 0.631 µM | 0.501 µM |  | O=C(CCCc1ccccc1)C(=O)NCCc1ccc(Oc2cnccn2)cc1
48 | > 10 µM | > 10 µM | > 10 µM | > 10 µM |  | O=C(CCc1ccccc1)CC(=O)NCc1ccccc1
49 | 0.0501 µM | 0.2 µM | 1 µM | 0.794 µM |  | O=C(CCCc1ccccc1)C(=O)NCCc1cccc(Cl)c1

From ChEMBL document CHEMBL4622983, “Structure-Activity Relationship Studies of α-Ketoamides as Inhibitors of the Phospholipase A and Acyltransferase Enzyme Family” (J Med Chem, 2020)
